Series [1] relates to HeLa. The series is described as follows: Growth inhibition of human HeLa cells at 50 ug/ml after 48 hrs by spectrophotometric analysis. The series is classed as functional. Conditions: read-out: GI. A digest of the protocol: (§1)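 Normal primary human skin fibroblasts (HSF), HeLa (ECACC 93021013) and T47D (ECACC 85102201) were each seeded at 10⁴ cells/mL. Compounds were predissolved in DMSO and tested at a single 50 µg/mL (about 0.14–0.18 mM). Cultures were incubated at 37 °C, 5% CO₂, 90% humidity for 24, 48 or 72 h, and percent growth inhibition was read spectrophotometrically.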

Series [2] has as its system T47D. Nature of the series: Growth inhibition of human T47D cells at 50 ug/ml after 48 hrs by spectrophotometric analysis. Format: functional. The note with it: read-out: GI. A digest of the protocol:
as §1

Series [3] can be described thus: Growth inhibition of human HSF cells at 50 ug/ml after 72 hrs by spectrophotometric analysis. Format: cell-based. The note with it: read-out: GI. A digest of the protocol:
as §1

Series [4] can be described thus: Growth inhibition of human HSF cells at 50 ug/ml after 48 hrs by spectrophotometric analysis. Format: cell-based. The note with it: read-out: GI. A digest of the protocol:
as §1

Series [5] concerns T47D. Nature of the series: Antitumor activity against human T47D cells after 48 hrs by spectrophotometric analysis. Format: functional, cell-based. A digest of the protocol:
(§2)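 Cancer lines were HeLa (ECACC 93021013, cervix epitheloid carcinoma) and T47D (ECACC 85102201, breast carcinoma). Cells were seeded at 10⁴ cells/mL, treated with compounds dissolved in DMSO, and incubated at 37 °C, 5% CO₂, 90% humidity for 24, 48 or 72 h. Read-out was the BrdU assay, and IC50 was calculated from dose–response curves.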

Series [6] concerns HeLa. Nature of the series: Antitumor activity against human HeLa cells after 24 hrs by spectrophotometric analysis. The series is classed as functional, cell-based. The gist of the method: as §2
Series [7] concerns T47D. Nature of the series: Growth inhibition of human T47D cells at 50 ug/ml after 24 hrs by spectrophotometric analysis. Format: functional. The note with it: read-out: GI. A digest of the protocol: as §1
Series [8] concerns HeLa. Nature of the series: Antitumor activity against human HeLa cells after 48 hrs by spectrophotometric analysis. Format: functional, cell-based. The gist of the method:
as §2

Series [9] is described as follows: Lipophilicity, log Kw of the compound in methanol-water mixture by RP-HPLC. The series is classed as physicochemical. A digest of the protocol: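 Isocratic RP-HPLC on a C18 column (150 × 4.6 mm, 5 µm) at 22 °C, 1 mL/min, DAD detection. Mobile phases were methanol (30–80%), 20% acetate buffer pH 3.5 (0.2 M acetate, pH measured in aqueous solution) and 0.01 M/L octane-1-sulfonic acid sodium salt. log kw was extrapolated with the Snyder–Soczewiński equation.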

In series [10] the test system is T47D. Nature of the series: Antitumor activity against human T47D cells after 72 hrs by spectrophotometric analysis. Format: functional, cell-based. A digest of the protocol:
as §2

Series [11] relates to T47D. Nature of the series: Antitumor activity against human T47D cells after 24 hrs by spectrophotometric analysis. Format: functional, cell-based. The gist of the method: as §2
The test system of series [12] is HeLa. The series is described as follows: Antitumor activity against human HeLa cells after 72 hrs by spectrophotometric analysis. Format: functional, cell-based. A digest of the protocol:
as §2

Series [13] has as its system T47D. The series is described as follows: Growth inhibition of human T47D cells at 50 ug/ml after 72 hrs by spectrophotometric analysis. The note with it: read-out: GI. The series is classed as functional. A digest of the protocol: as §1
The subject of series [14] is HeLa. Nature of the series: Growth inhibition of human HeLa cells at 50 ug/ml after 24 hrs by spectrophotometric analysis. The series is classed as functional. The note with it: read-out: GI. The gist of the method:
as §1

Series [15] deals with HeLa. Nature of the series: Growth inhibition of human HeLa cells at 50 ug/ml after 72 hrs by spectrophotometric analysis. Format: functional. The note with it: read-out: GI. A digest of the protocol: as §1
Series [16] can be described thus: Growth inhibition of human HSF cells at 50 ug/ml after 24 hrs by spectrophotometric analysis. Format: cell-based. Conditions: read-out: GI. The gist of the method: as §1

Where only a bound is given, the exact number is not on record here.

By IC50 is commonly meant the concentration that inhibits the measured activity by half. Low values mean greater potency, high ones weaker potency. On to `O=c1c(-c2ccco2)nnc2n1CCN2c1ccccc1`, for which the inhibition of growth at 50 µg/mL was found to be 75% in series [1]; 85% in series [2]; 50% in series [7]; 95% in [13]; 50% in series [14]; 100% in [15]. The inhibition at 72 h, 50 ug/ml in [3] was found to be 60%. In addition, the inhibition at 48 h, 50 ug/ml in [4] came out at 50%. For the same compound, the IC50 in series [5] was 110 µM; in series [6], 180 µM; in series [8] it was 130 µM; in series [10], 100 µM; in series [11] it was 180 µM; in series [12], 100 µM. Besides, the logKw in series [9] amounted to 2.64. The inhibition at 24 h, 50 ug/ml in series [16] turned out to be 50%.

Consider `Cc1ccccc1N1CCn2c1nnc(-c1ccco1)c2=O`, for which the inhibition of growth at 50 µg/mL in series [1] turned out to be 25%; in series [2] it was 50%; in series [7], 25%; in [13] it was 75%; in [14], 25%; in [15] it was 50%. In addition, the inhibition at 72 h, 50 ug/ml in series [3] turned out to be 0%. Moreover, the inhibition at 48 h, 50 ug/ml in series [4] turned out to be 0%. In addition, in [9], the logKw turned out to be 2.48. In addition, the inhibition at 24 h, 50 ug/ml in [16] stood at 0%.

Regarding `Cc1ccc(N2CCn3c2nnc(-c2ccco2)c3=O)cc1`, the inhibition of growth at 50 µg/mL was found to be 50% in series [1]; 60% in series [2]; 40% in series [7]; 80% in series [13]; 50% in [14]; 80% in series [15]. The inhibition at 72 h, 50 ug/ml in series [3] amounted to 50%. Also, the inhibition at 48 h, 50 ug/ml in [4] worked out at 50%. The logKw in series [9] came out at 3.27. For the same compound, in series [16], the inhibition at 24 h, 50 ug/ml came to 30%.

As to `Cc1cccc(N2CCn3c2nnc(-c2ccco2)c3=O)c1C`, the inhibition of growth at 50 µg/mL in series [1] came to 75%; in [2], 15%; in [7] it was 0%; in series [13], 25%; in series [14], 60%; in series [15], 90%. In addition, in series [3], the inhibition at 72 h, 50 ug/ml was found to be 0%. In series [4], the inhibition at 48 h, 50 ug/ml turned out to be 0%. For the same compound, the logKw in series [9] is 3. Also, in series [16], the inhibition at 24 h, 50 ug/ml was 0%.

For `COc1ccccc1N1CCn2c1nnc(-c1ccco1)c2=O`, the inhibition of growth at 50 µg/mL in series [1] turned out to be 35%; in series [2] it was 30%; in series [7] it was 0%; in series [13], 70%; in [14] it was 25%; in series [15], 80%. Also, the inhibition at 72 h, 50 ug/ml in series [3] stood at 5%. In addition, the inhibition at 48 h, 50 ug/ml in series [4] was 0%. The logKw in [9] is on record as 2.54. In series [16], the inhibition at 24 h, 50 ug/ml amounted to 0%.

Turning to `COc1ccc(N2CCn3c2nnc(-c2ccco2)c3=O)cc1`, the inhibition of growth at 50 µg/mL in series [1] is 80%; in series [2], 70%; in series [7], 50%; in series [13] it was 80%; in series [14], 80%; in series [15], 95%. In addition, the inhibition at 72 h, 50 ug/ml in series [3] stood at 60%. The inhibition at 48 h, 50 ug/ml in [4] turned out to be 50%. Further, the logKw in series [9] was 2.89. Moreover, in series [16], the inhibition at 24 h, 50 ug/ml came out at 10%.

Take `O=c1c(-c2ccco2)nnc2n1CCN2c1ccccc1Cl`: the inhibition of growth at 50 µg/mL is 80% in series [1]; 15% in [2]; 5% in [7]; 25% in [13]; 80% in [14]; 100% in series [15]. Further, in series [3], the inhibition at 72 h, 50 ug/ml worked out at 20%. Moreover, the inhibition at 48 h, 50 ug/ml in [4] turned out to be 20%. Besides, the IC50 in [5] was > 160 µM; in series [6], 110 µM; in series [8], 110 µM; in [10], > 160 µM; in series [11], > 160 µM; in [12], 90 µM. In addition, in [9], the logKw is on record as 2.78. The inhibition at 24 h, 50 ug/ml in series [16] turned out to be 10%.

Regarding `O=c1c(-c2ccco2)nnc2n1CCN2c1cccc(Cl)c1`, the inhibition of growth at 50 µg/mL amounted to 80% in series [1]; 50% in [2]; 20% in series [7]; 80% in [13]; 80% in series [14]; 95% in [15]. For the same compound, the inhibition at 72 h, 50 ug/ml in series [3] came to 75%. Moreover, the inhibition at 48 h, 50 ug/ml in series [4] was 60%. For the same compound, in [9], the logKw turned out to be 3.45. The inhibition at 24 h, 50 ug/ml in [16] was found to be 25%.

Consider `O=c1c(-c2ccco2)nnc2n1CCN2c1ccc(Cl)cc1`, for which the inhibition of growth at 50 µg/mL in series [1] was 75%; in series [2] it was 15%; in series [7], 0%; in series [13], 15%; in [14], 50%; in [15], 90%. In addition, in series [3], the inhibition at 72 h, 50 ug/ml is 90%. For the same compound, the inhibition at 48 h, 50 ug/ml in [4] worked out at 80%. In addition, the logKw in series [9] stood at 3.45. Also, the inhibition at 24 h, 50 ug/ml in series [16] came out at 50%.

In the case of `O=c1c(-c2ccco2)nnc2n1CCN2c1ccc(Cl)c(Cl)c1`, the inhibition of growth at 50 µg/mL in [1] is 50%; in series [2], 20%; in series [7], 10%; in series [13], 40%; in [14], 50%; in series [15] it was 95%. In series [3], the inhibition at 72 h, 50 ug/ml was determined as 80%. Also, the inhibition at 48 h, 50 ug/ml in [4] was 50%. Besides, the logKw in series [9] was found to be 4.01. Besides, the inhibition at 24 h, 50 ug/ml in series [16] stood at 0%.

Take `O=c1c(-c2ccco2)nnc2n1CCN2c1c(Cl)cccc1Cl`: the inhibition of growth at 50 µg/mL was 80% in series [1]; 20% in [2]; 10% in [7]; 25% in series [13]; 80% in series [14]; 95% in series [15]. Besides, the inhibition at 72 h, 50 ug/ml in series [3] was 15%. The inhibition at 48 h, 50 ug/ml in series [4] was found to be 15%. Further, in series [9], the logKw is reported as 2.97. In series [16], the inhibition at 24 h, 50 ug/ml was determined as 10%.

Source of the values: ChEMBL document CHEMBL1817573, “Synthesis, structure elucidation, determination of the lipophilicity and identification of antitumour activities in vitro of novel 3-(2-furanyl)-8-aryl-7,8-dihydroimidazo[2,1-c][1,2,4]triazin-4(6H)-ones with a low cytotoxicity towards normal human skin fibroblast cells” (Bioorg Med Chem, 2011).
